Assay results from different studies.
Protocols differ between the studies behind these lines.
Cell line: MDA-MB-468
Effect on: cell growth or viability

SMILES | method | time | IC50
Nc1nc(Nc2ccc(S(N)(=O)=O)cc2)sc1C(=O)c1cccc(F)c1 | MTT | 72 h | 0.85 µM
O=S(=O)(Cc1ccccc1)NN=Cc1cn(CCN2CCOCC2)c2ccccc12 | MTT | 48 h | 50.6 µM
CC(=O)Nc1nc(C)c(-c2csc(Nc3ccccc3)n2)s1 | MTT | 48 h | 12.1 µM
Nc1ccc2cc3[nH]c4cc(N)ccc4c3nc2c1 | MTT |  | 0.11 µM
O=S(=O)(NN=Cc1cn(CCN2CCOCC2)c2ccccc12)c1cccc2ncccc12 | MTT | 48 h | 32.2 µM
COc1ccc(Br)cc1/C=C/C(=O)c1ccc(NC(C)=O)cc1 | MTT | 48 h | 2.4 µM
Cc1ccc(S(=O)(=O)NN=Cc2cn(CCN3CCOCC3)c3ccccc23)cc1 | MTT | 48 h | 40.8 µM
Oc1ccc(N=Nc2ccccc2)c2ccccc12 | MTT |  | 4.9 µM
COc1cccc2c1C(=O)c1c(O)c3c(c(O)c1C2=O)C[C@@](O)(C(=O)CO)C[C@@H]3O[C@H]1C[C@H](N)[C@H](O)[C@H](C)O1 | resazurin | 72 h | 0.1 µM
c1ccc2c(c1)Cc1c(Cc3csc4ccccc34)ccc3cccc-2c13 | MTT |  | 157 µM
COc1cc(/C=C2\SC(=O)NC2=O)ccc1OCc1ccc(Cl)cc1Cl | MTT | 48 h | 32.5 µM
Oc1ccc(/C=C/c2cc(O)cc3c2C(c2cc(O)cc(O)c2)C(c2ccc(O)c(O)c2)O3)cc1 (centres unmarked) | MTT |  | 18 µM
O=C(CSc1nc2ccc(N=Cc3ccc(Sc4nnnn4-c4ccccc4)o3)cc2s1)N1CCOCC1 | MTT | 72 h | 20.4 µM
O=S(=O)(NN=Cc1cn(CCN2CCOCC2)c2ccccc12)c1ccc(-c2ccccc2)cc1 | MTT | 48 h | 32 µM
Cc1cc(NS(=O)(=O)c2ccc(NC(=O)COc3ccc(C(C)(C)c4ccccc4)cc3)cc2)nc(C)n1 | MTT | 72 h | 34.9 µM
O=S(=O)(NN=Cc1cn(CCN2CCOCC2)c2ccccc12)c1ccc(Cl)cc1 | MTT | 48 h | 8.2 µM
COc1cc2cc(OC)c3cc4c(cc3c2c(OC)c1OC)OCO4 | MTT |  | 21 µM
CC(C)(C)c1ccc(S(=O)(=O)NN=Cc2cn(CCN3CCOCC3)c3ccccc23)cc1 | MTT | 48 h | 29.6 µM
Cc1c2cccc(Sc3ccccc3)c2c2c3c(cccc13)[S+](c1ccccc1)C2 (centres unmarked) | MTT |  | 0.71 µM
COc1ccc(/C=C/C(=O)c2cc(Br)ccc(=O)c2O)cc1 | MTT | 72 h | 6.6 µM
